# TAAR1 antag – human TAAR1 antagonism | CHO RD-HGA16 TAAR1, Fluo-8 calcium fluorescence, antagonist | inhibition, % at 3 µM | 1.5% of 360,000 active | AID 624466;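 active means inhibition above a per-plate cutoff, the mean inhibition of test compounds on that plate plus 3 SD, cut at about 49% in these data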;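 further: 0% = DMSO plus EC80 beta-PEA response and 100% = DMSO alone without agonist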
# Target sequence (Q96RJ0 whole entry, looked up): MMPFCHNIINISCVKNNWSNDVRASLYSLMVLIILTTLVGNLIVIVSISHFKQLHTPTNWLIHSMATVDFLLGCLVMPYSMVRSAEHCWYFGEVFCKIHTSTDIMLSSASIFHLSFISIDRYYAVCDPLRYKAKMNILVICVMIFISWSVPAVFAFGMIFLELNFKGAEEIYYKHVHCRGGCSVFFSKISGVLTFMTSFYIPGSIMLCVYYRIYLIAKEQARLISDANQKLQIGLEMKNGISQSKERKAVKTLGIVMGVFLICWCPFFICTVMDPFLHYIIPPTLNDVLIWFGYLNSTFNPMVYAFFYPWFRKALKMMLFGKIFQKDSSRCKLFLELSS
#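 Material: RD-HGA16 CHO cells with stable hTAAR1 and Gα16; Dosing: single nominal final test compound concentration of 3 µM; Schedule: seeding 17-24 h prior, 75-min 37 °C, 30-min RT dye loading; Detection: kinetic Fluo-8 calcium fluorescence measurement; Measure: % inhibition from peak post-agonist over basal fluorescence ratio; Benchmarks: vehicle and agonist controls.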
# CHO parental Ca – signal in parental CHO cells, OX1R antagonist counter-screen; parental CHO-K1, ATP-induced calcium, Fluo-8 fluorescence; inhibition, % at 5.6 µM; 0.63% of 330,000 active;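 active means inhibition above that plate's mean sample inhibition plus 3 SD, cut at about 26% in these data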;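 further: 0% = ATP-challenged DMSO wells and 100% = DMSO wells without ATP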
#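 Test system: untransfected parental CHO cell line. Compound: one dose, 5.6 µM nominal. Detection: intracellular calcium via Fluo-8 no-wash fluorescent dye. Measure: % inhibition. Benchmarks: ATP-challenged DMSO wells low, unchallenged DMSO wells high.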
# GPR7 antag – antagonists of human GPR7 (neuropeptides B/W receptor 1); GPR7-expressing cells, fluorescence antagonist assay; 1.1% of 290,000 active; inhibition, % at 4.4 µM; P48145; in the data active means inhibition above about 16%, passing the limit was not always enough;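 further: cells stimulated with the agonist NPW; 0% = agonist with vehicle and 100% = vehicle without agonist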
# Target sequence (P48145 whole entry, looked up): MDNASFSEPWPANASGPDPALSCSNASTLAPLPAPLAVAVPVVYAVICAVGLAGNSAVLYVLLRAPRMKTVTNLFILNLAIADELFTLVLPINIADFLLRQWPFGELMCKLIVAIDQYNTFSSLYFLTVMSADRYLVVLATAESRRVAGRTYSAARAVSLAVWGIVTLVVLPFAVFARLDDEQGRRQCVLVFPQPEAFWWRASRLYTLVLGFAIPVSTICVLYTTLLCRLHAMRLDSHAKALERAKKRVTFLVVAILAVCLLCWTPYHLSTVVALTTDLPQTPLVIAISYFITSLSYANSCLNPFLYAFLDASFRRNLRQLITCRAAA
# OX1R antag-1 – antagonists of human orexin 1 receptor (OX1R) | O43613 | OX1R-expressing cells, FRET antagonist read-out | inhibition, % at 6.6 µM | 1.8% of 330,000 active | AID 485270; in the data active means inhibition mostly above about 38%, no sharp cut-off; inactive means mostly below about 40%;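 further: 0% = agonist challenge alone and 100% = reference antagonist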
# OX1R antag-2 – blocks the human orexin 1 receptor | O43613 | CHO/OX1R cells, Fluo-8 calcium fluorescence, orexin A | inhibition, % at 5 µM | 0.43% of 330,000 active;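 active means inhibition above its plate's threshold, mean inhibition of all tested compounds on the plate plus 3 SD, cut at about 37% in these data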;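 further: 0% = orexin A challenge wells and 100% = SB-334867-A antagonist wells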
# TAAR1 agonist – human TAAR1 agonism | Q96RJ0 | CHO RD-HGA16 TAAR1, Fluo-8 calcium fluorescence; vehicle wells 0%, saturating PEA agonist 100% | activation, % at 3 µM | 0.99% of 360,000 active;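 active means activation above the mean activation of all test compounds in the run plus 3 SD, cut at about 38% in these data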
#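 System: CHO-derived RD-HGA16 cells with stable Gα16 and human TAAR1. Times: 17-24 h plating, Fluo-8 75 min 37 °C, 30 min RT. Measured by: calcium-sensitive Fluo-8 signal, excitation 470-495, emission 515-575 nm. Read-out basis: % activation relative to PEA EC100 response. Control set: DMSO and PEA EC100. Repeats: no replicates (n 1).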
# TAAR1 ag confirm – confirmation of human TAAR1 agonists; activation, % at 3 µM; CHO RD-HGA16 TAAR1, Fluo-8 calcium fluorescence; scaled: DMSO 0%, maximal phenethylamine 100%; shares compounds with TAAR1 agonist; 82% of 2,400 active; AID 651783;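 active means activation above a cutoff set at the run's mean compound activation plus 3 SD, cut at about 39% in these data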
# Ga16 ag counter – counter-screen for TAAR1 agonists: nonselective agonists in parental cells. shares compounds with TAAR1 agonist. CHO-Ga16 parental, Fluo-8 calcium fluorescence; normalized to maximal ATP response, DMSO zero. activation, % at 3 µM. 50% of 2,400 active. AID 651787;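 active means activation above the run cutoff, the mean activation over all tested wells plus 3 SD, cut at about 12% in these data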;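 further: 0% = DMSO wells and 100% = maximal ATP response on the peak over basal ratio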
# TAAR1 desens – counter-screen for human TAAR1 agonists: agonists that desensitize TAAR1; shares compounds with TAAR1 agonist; CHO RD-HGA16 hTAAR1, Fluo-8 calcium, beta-PEA response inhibition; inhibition, % at 3 µM; 46% of 2,400 active; AID 651951;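 active means inhibition above the run cutoff, the mean inhibition of all test compounds plus 3 SD, cut at about 49% in these data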;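 further: beta-PEA stimulus applied at its EC80; loss of beta-PEA calcium signal after compound pretreatment read as receptor desensitization; 0% = DMSO with beta-PEA at EC80 and 100% = DMSO alone without agonist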
# Ga16 nonsel ant – nonselective Ga16 antagonist in TAAR1 agonist counter-screen | CHO-Ga16 ATP-induced calcium, Fluo-8 fluorescence | inhibition, % at 3 µM | AID 651952 | shares compounds with TAAR1 agonist | 39% of 2,400 active;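 active means inhibition above the plate's mean compound inhibition plus 3 SD, computed per plate, cut at about 22% in these data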;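 further: 0% = EC80 ATP with DMSO and 100% = DMSO wells without ATP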
# * = called active by the depositor; nt = no result given. Shown are actives, neighbours in structure and some others; about 4.6% of the full set was active somewhere.
SMILES,TAAR1 antag,CHO parental Ca,GPR7 antag,OX1R antag-1,OX1R antag-2,TAAR1 agonist,TAAR1 ag confirm,Ga16 ag counter,TAAR1 desens,Ga16 nonsel ant
CN(C)S(=O)(=O)c1cccc(CNCC2COc3ccccc3O2)c1 (centres undefined),-13,-14,10,-4,-15,59*,88*,21*,34,2
O=[N+]([O-])c1ccccc1NC(=S)N/N=C/c1ccc(O)c(O)c1,13,4,-6,16,-12,52*,84*,6,56*,10
O=C(CSc1nnc(COc2ccc(Br)cc2)o1)N1CCOCC1,9,-19,-10,25,-7,10,nt,nt,nt,nt
COc1cc(/C=C2/C(=O)c3cccc([N+](=O)[O-])c3C2=O)c(Br)cc1O,26,-12,-6,24,-2,50*,37,28*,42,46*
Cc1ccc(NC(=O)c2ccc([N+](=O)[O-])o2)c(C)c1,3,-2,-14,29,-11,3,nt,nt,nt,nt
CC1(C(=O)NCc2ccccc2)CN(S(C)(=O)=O)CC(=O)N1Cc1cccc(C(F)(F)F)c1 (centres undefined),-2,nt,nt,nt,nt,2,nt,nt,nt,nt
Cc1onc(-c2ccccc2)c1C(=O)NC(=S)NNC(=O)c1ccccc1O,57*,18,-10,-6,18,164*,141*,103*,100*,63*
Cc1nn(-c2ccccc2)c(Cl)c1C1C(C#N)=C(N)Oc2c1c(C)nn2-c1ccccc1 (centres undefined),25,-19,-1,24,-33,61*,58*,34*,36,25*
O=C1c2ccccc2S(=O)(=O)N1Cc1nnc(-c2ccccc2Br)o1,0,nt,4,nt,nt,37,nt,nt,nt,nt
Cc1ccc(NS(=O)(=O)c2ccc(C(=O)N3CC(C)CC(C)C3)cc2)cc1 (centres undefined),102*,64*,nt,0,63*,141*,128*,91*,106*,89*
O=c1oc2c(O)cccc2cc1-c1nc2ccccc2[nH]1,9,nt,-9,nt,nt,83*,93*,90*,46,29*
O=C(Nc1cccc(C(=O)O)c1)/C(=C/c1cccc([N+](=O)[O-])c1)NC(=O)c1cccc(Br)c1,-17,-3,nt,51,-1,0,nt,nt,nt,nt
CCOC(=O)C(NCCc1ccccc1)(NC(=O)CC)C(F)(F)F (centres undefined),52*,-10,-6,28,10,94*,98*,5,80*,-2
CCOc1ccccc1N1CCN(C(=O)c2ccc(NS(=O)(=O)c3ccc4[nH]c(=O)[nH]c4c3)cc2)CC1,12,5,nt,11,2,0,nt,nt,nt,nt
COc1ccccc1N1CCN(C(=O)Cc2c(C(=O)O)[nH]c3ccc(Cl)cc23)CC1,7,-9,-9,12,-5,4,nt,nt,nt,nt
CCOC(=O)N(C)[C@H]1C[C@H]2c3[nH]c4c(-c5ccccc5)cccc4c3CCN2C(=O)[C@H]1[C@H](C)O,13,nt,nt,nt,nt,3,nt,nt,nt,nt
C(=NNc1nnn(Cc2ccccc2)n1)c1ccccc1,22,nt,nt,nt,nt,54*,8,2,4,6
NCCCCCc1nnc(SCc2ccc(Cl)c(Cl)c2)o1,3,-11,4,7,-14,50*,62*,6,31,5
CCN(Cc1ccccc1)S(=O)(=O)c1ccc(C(=O)Nc2nnc(-c3ccccc3OC)o2)cc1,23,-29,-5,6,-26,43*,19,28*,39,33*
CC1(C)CC(=O)/C(=C(/O)Cc2ccccc2)C(=NCCc2ccccc2)C1,-3,-26,-4,14,-40,56*,71*,0,47,2
Cc1ccccc1CCN(C(=O)c1csnn1)C(C(=O)NC1CCCC1)c1ccco1 (centres undefined),2,-17,6,40,-18,46*,70*,2,31,14
CCc1ccc(/C=N/NC(=O)c2nnn(-c3nonc3N)c2CN2CCOCC2)cc1,3,0,-8,23,-12,63*,59*,52*,20,16
O=[N+]([O-])c1ccc2nonc2c1Nc1ccccc1,24,-7,-20,27*,-5,78*,5,1,-6,1
COc1ccc(OCC(=O)NNC(=S)NC(=O)c2ccc([N+](=O)[O-])cc2)cc1,-8,-5,-11,34,-14,2,nt,nt,nt,nt
CC(C)(C)CN1CCNC(=O)C1CC(=O)NCCc1ccccc1F (centres undefined),nt,-36,6,20,-30,nt,nt,2,nt,5
SMILES,TAAR1 antag,CHO parental Ca,GPR7 antag,OX1R antag-1,OX1R antag-2,TAAR1 agonist,TAAR1 ag confirm,Ga16 ag counter,TAAR1 desens,Ga16 nonsel ant
Cc1ccc(CNC(=O)Cn2nnc(C(=O)Nc3cccc(C)c3C)c2N)cc1,-17,-3,8,21,-6,3,nt,nt,nt,nt
COc1cc(SC#N)ccc1N=Cc1c(C)[nH]n(-c2ccc(Cl)cc2)c1=O,13,18,-7,17,30,1,nt,nt,nt,nt
COc1ccc(-c2csc(NC(=O)c3cc(C)on3)c2C#N)cc1OC,29,-13,-19,15,-4,46*,14,7,13,17
CCCCc1nnc2c(N(C)S(=O)(=O)c3ccc(C)cc3)nc3ccccc3n12,-8,-12,-12,-1,-24,57*,0,0,2,8
O=C(OCC(=O)N1CCC(Cc2ccccc2)CC1)c1ccc[nH]c1=O,0,-11,5,8,-13,-2,nt,nt,nt,nt
CC1CCN(C(=O)COC(=O)c2cccc(S(=O)(=O)N3CCOCC3)c2)CC1,-17,nt,nt,nt,nt,1,nt,nt,nt,nt
Cc1ccc(S(=O)(=O)Nc2ccc(N(C)S(=O)(=O)c3ccc(C)cc3)cc2)cc1,25,-5,-7,8,-7,52*,45*,19*,33,21
O=c1ccn2c(n1)OC1CC2OC1COC(c1ccccc1)(c1ccccc1)c1ccccc1 (centres undefined),-25,nt,nt,nt,nt,2,nt,nt,nt,nt
Cc1ccc(-n2cccc2/C=C2/C(=N)N3C(=NC2=O)SN=C3S(C)(=O)=O)cc1,26,-16,2,32,-26,6,nt,nt,nt,nt
